Screens as filed in PubChem BioAssay.
DNMT1 inh: inhibitors of human DNMT1; actives 0.83% (n = 360,000); inhibition (reported as % activation of signal), % at 10 µM; DNMT1 molecular beacon, Hinp1I cleavage, fluorescence; in the data active = inhibition above about 50%
Scp1 inh: inhibitors of human Scp-1 phosphatase | Recombinant Scp1, phosphopeptide, malachite green phosphate absorbance | AID 493091 | inhibition, % at 20 µM | actives 0.88% (n = 340,000);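 active = inhibition above about 50% at 20 µM, limit read from the data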;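 also: plate controls were DMSO wells with enzyme for no effect and wells lacking enzyme for full effect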
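Material: truncated SCP-1 phosphatase (76-261aa) / Buffer or medium: 50 mM Tris acetate pH 5.5, 0.005% Tween-20, 10 mM MgCl2 / Compound dosing: one concentration, 20 µM, with 1.0% DMSO / Incubation: 45 min room-temperature reaction, 5 min colour, 30 min stabiliser / Detection: colorimetric free-phosphate detection, absorbance 630 nm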
LMPTP block: LMPTP (human) inhibition; P24666; recombinant LMPTP-A, OMFP fluorogenic substrate, fluorescence intensity; inhibition, % at 20 µM; actives 0.22% (n = 360,000); AID 651560;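 active = compounds that cut the enzyme signal by at least half of the control window in the single-dose screen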;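 also: plate controls were DMSO wells with enzyme plus substrate for no effect and substrate without enzyme for full effect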
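Assay system: LMPTP-A, protein tyrosine phosphatase of low molecular weight / Medium: pH 6.0 Bis-Tris buffer with DTT and Triton X-100 / Schedule: 50 min enzyme reaction at room temperature, protected from light / Measured by: endpoint fluorescence intensity from OMFP dephosphorylation / Read-out basis: % inhibition relative to no-enzyme and uninhibited control wells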
STEP inh: inhibitors of human striatal-enriched phosphatase STEP; recombinant STEP, OMFP fluorogenic substrate, fluorescence; inhibition, % at 20 µM; actives 0.25% (n = 360,000);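 active = inhibition at 20 µM, scaled per plate between control wells, above about 37%, limit read from the data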;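 also: 0% = DMSO with enzyme and substrate and 100% = substrate only without enzyme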
Target sequence (P54829 whole entry, looked up): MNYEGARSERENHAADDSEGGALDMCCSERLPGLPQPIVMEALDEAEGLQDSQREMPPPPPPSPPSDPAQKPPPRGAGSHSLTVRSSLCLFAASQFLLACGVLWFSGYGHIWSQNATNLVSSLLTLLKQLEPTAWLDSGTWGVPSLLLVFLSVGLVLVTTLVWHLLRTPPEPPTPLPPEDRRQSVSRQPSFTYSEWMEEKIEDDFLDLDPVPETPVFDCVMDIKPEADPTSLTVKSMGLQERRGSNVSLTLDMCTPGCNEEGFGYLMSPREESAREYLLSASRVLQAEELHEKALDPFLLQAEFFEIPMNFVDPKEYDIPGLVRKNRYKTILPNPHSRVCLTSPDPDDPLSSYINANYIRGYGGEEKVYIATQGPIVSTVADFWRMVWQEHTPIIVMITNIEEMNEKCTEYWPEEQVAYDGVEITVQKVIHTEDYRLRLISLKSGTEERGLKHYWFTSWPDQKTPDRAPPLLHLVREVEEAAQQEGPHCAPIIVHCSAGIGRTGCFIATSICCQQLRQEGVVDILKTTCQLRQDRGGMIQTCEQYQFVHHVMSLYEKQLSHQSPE
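System: isolated STEP enzyme; schedule: 20 min enzyme reaction at room temperature, protected from light; medium: Bis-Tris buffer pH 6.0, 2.5 mM DTT, 0.005% Tween 20; signal: fluorescence, 480/540 nm; dosing: single compound dose of 20 µM, 1% DMSO final; also added: OMFP substrate, 25 µM final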
SUMO1 PPI mod: SUMO1-SIM interaction modulation | AID 602429 | SUMO1 binding to a labelled peptide, TR-FRET, 1 h | inhibition, % at 20 µM | actives 0.33% (n = 360,000); in the data active = inhibition above about 37%
Target sequence (P63165 whole entry, looked up): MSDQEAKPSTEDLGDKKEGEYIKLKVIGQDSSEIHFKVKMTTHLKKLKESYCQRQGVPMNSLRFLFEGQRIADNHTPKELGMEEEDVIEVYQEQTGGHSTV
Scp-1 conf: confirmation of human Scp-1 phosphatase inhibitors | actives 61% (n = 2,500) | recombinant SCP-1 catalytic domain, phosphate release, malachite green absorbance | inhibition, % at 20 µM | shares compounds with Scp1 inh;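 also: plate controls were DMSO with enzyme for no effect and buffer wells lacking enzyme for full effect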
Scp-1 MG ctr: colorimetric interference in Scp-1 counter-screen | shares compounds with Scp1 inh | Colorimetric interference counterscreen, malachite green absorbance 630 nm | apparent inhibition (interference), % at 20 µM | 2,500 tested, under 10 active | AID 540313;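 also: compounds added after enzyme reaction finished so only phosphate colour detection is probed; plate controls were DMSO wells with completed Scp-1 reaction for no effect and substrate wells lacking enzyme for full effect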
Scp1 DSF: Scp-1 (human) binding by thermal shift; actives 25% (n = 1,500); thermal shift relative to vanadate control, % at 40 µM; Recombinant SCP1, Sypro Orange thermal shift Tm; shares compounds with Scp1 inh;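 active = substances whose mean melting-temperature shift, as a percentage of the reference inhibitor's shift, reaches about 5.3%, limit read from the data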;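 also: 0% = Tm of DMSO wells and 100% = Tm with sodium orthovanadate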
* = called active by the depositor. An excerpt weighted towards active compounds, which were near 1.7% of everything screened.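 The calls were made as follows, unless noted: active = inhibition of at least 30% at 20 µM; inactive = the rest.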

Screening Fc1ccc2cnc(-c3ccccc3)c(-c3cccc(C(F)(F)F)c3)c2c1 returned DNMT1 inh 10.6, Scp1 inh 64.6*, LMPTP block 2.5, STEP inh 0.0, SUMO1 PPI mod 0.0, Scp-1 conf 6.3 and Scp-1 MG ctr -6.0.
`Cc1cc(Br)ccc1OCC(=O)NNC(=O)c1ccc(NC(=O)C2CC2)cc1` gave DNMT1 inh 12.3, Scp1 inh 61.4*, LMPTP block 5.2, STEP inh -1.1, SUMO1 PPI mod -1.1, Scp-1 conf 8.8 and Scp-1 MG ctr -9.6.
For COc1ccc(CCNC(=O)c2ccc3c(=O)n(Cc4ccco4)c(=S)[nH]c3c2)cc1OC the results were DNMT1 inh -7.1, Scp1 inh 58.2*, LMPTP block 3.5, STEP inh 3.9, SUMO1 PPI mod 10.7, Scp-1 conf -14.1 and Scp-1 MG ctr -16.7.
`O=C(OCC12CC3CC(CC(C3)C1)C2)c1ccc(NCc2cc(O)ccc2O)cc1` gave DNMT1 inh -45.5, Scp1 inh 6.8, LMPTP block 6.0, STEP inh 0.2 and SUMO1 PPI mod 3.7.
`COCCOC(=O)c1[nH]c2c(c1C)C(=O)CC(c1ccccc1)C2` (stereo unspecified) gave DNMT1 inh 0.4, Scp1 inh -2.2, LMPTP block -0.3, STEP inh 2.0 and SUMO1 PPI mod 0.3.
`CCN(CC)CCN(C(=O)c1cc2c(ccc3ccccc32)oc1=O)c1nc2cc3c(cc2s1)OCCO3` gave DNMT1 inh 28.8, Scp1 inh 7.0, LMPTP block 38.7, STEP inh 6.4 and SUMO1 PPI mod -27.0.
CSCCC(NS(=O)(=O)c1ccc2c(c1)oc(=O)n2C)C(=O)NC1CCN(Cc2ccccc2)CC1 (stereo unspecified) was read as DNMT1 inh -0.6, Scp1 inh -7.4, LMPTP block -0.5, STEP inh -2.1 and SUMO1 PPI mod 5.5.
CCOc1cc(/C=N/NC(=O)c2cc3c(ccc4ccccc43)o2)ccc1O was read as DNMT1 inh -3.6, Scp1 inh -3.6, LMPTP block 0.5, STEP inh -0.2 and SUMO1 PPI mod 3.5.
`CCCC(=O)N1CCCC1(C)C(=O)Nc1cc(C)ccc1C` (stereo unspecified) gave DNMT1 inh 5.3, LMPTP block -1.7, STEP inh -2.8 and SUMO1 PPI mod 8.1.
For Fc1cc(F)cc(-c2c(-c3ccccc3)ncc3ccc(F)cc23)c1 the results were DNMT1 inh 27.1, Scp1 inh 85.1*, LMPTP block 4.2, STEP inh 0.3, SUMO1 PPI mod 6.9, Scp-1 conf 38.4*, Scp-1 MG ctr -12.6 and Scp1 DSF -25.0.
`O=C(CSc1ncnc2sc3c(c12)CCC3)N1CCOCC1` gave DNMT1 inh 27.4, Scp1 inh 53.5*, LMPTP block 6.2, STEP inh 13.9, SUMO1 PPI mod 12.6, Scp-1 conf 56.2*, Scp-1 MG ctr -9.8 and Scp1 DSF 0.5.
`CC(C)(C)NC(=O)C1c2ccccc2OCC(=O)N1Cc1ccco1` (stereo unspecified) gave LMPTP block -2.2 and SUMO1 PPI mod 2.0.
Screening CC(=O)C(Cc1ccc(Cl)nc1)Cc1ccc(Cl)nc1 returned DNMT1 inh 1.0, Scp1 inh 69.3*, LMPTP block -0.7, STEP inh -1.0, SUMO1 PPI mod 0.7, Scp-1 conf -6.5 and Scp-1 MG ctr -12.6.
`O=C(NCc1ccc(F)cc1)C1CC(=O)N(CCc2ccccc2)C1` (stereo unspecified) gave DNMT1 inh 1.9, Scp1 inh -10.1, LMPTP block 0.4, STEP inh 4.0, SUMO1 PPI mod -1.3, Scp-1 conf -6.5 and Scp-1 MG ctr -11.2.
For CCOc1ccc(C(C)=O)cc1N1C(=O)C2C3C=CC(O3)C2C1=O (stereo unspecified) the results were DNMT1 inh 0.8, Scp1 inh -6.5, LMPTP block 0.2, STEP inh -0.1 and SUMO1 PPI mod -2.9.
For O=C(O)Cc1ccc(-n2cccc2)cc1 the results were DNMT1 inh 96.1*, Scp1 inh 79.8*, LMPTP block 4.1, STEP inh 2.5, SUMO1 PPI mod 7.7, Scp-1 conf 53.2*, Scp-1 MG ctr -17.5 and Scp1 DSF -6.3.
For O=C(CC1Oc2ccccc2NC1=O)NCCCN1CCCC1=O (stereo unspecified) the results were DNMT1 inh 1.4, Scp1 inh -12.2, LMPTP block 3.1, STEP inh -1.8, SUMO1 PPI mod 4.1, Scp-1 conf -12.9 and Scp-1 MG ctr -13.7.
`NS(=O)(=O)c1ccc(N=C2C(=O)Nc3ccccc32)cc1` gave DNMT1 inh -0.8, Scp1 inh -3.4, LMPTP block -0.6, STEP inh -2.3 and SUMO1 PPI mod -28.5.
CCOc1ccc(C(=O)Nc2ccc(-c3cc4ccccc4oc3=O)c(C)c2)cc1[N+](=O)[O-] was read as DNMT1 inh 19.5, Scp1 inh 60.1*, LMPTP block 12.8, STEP inh 3.8, SUMO1 PPI mod 1.6, Scp-1 conf 41.2*, Scp-1 MG ctr -29.4 and Scp1 DSF 2.7.
For O=[N+]([O-])c1ccc(O)c(Nc2ncnc3ccc(Br)cc23)c1 the results were DNMT1 inh -0.2, Scp1 inh 75.4*, LMPTP block 26.1, STEP inh 25.2, SUMO1 PPI mod -5.1, Scp-1 conf 42.2*, Scp-1 MG ctr -18.3 and Scp1 DSF 13.7*.
Cc1ccc(NC(=O)C2CCCN2S(=O)(=O)c2ccc3c(c2)n(C)c(=O)c(=O)n3C)c(C)c1 (stereo unspecified) was read as DNMT1 inh -0.3, Scp1 inh -12.3, LMPTP block -0.3, STEP inh -1.6, SUMO1 PPI mod 3.9, Scp-1 conf -9.9 and Scp-1 MG ctr -10.7.
For Cc1cccc(C)c1NC(=O)C1CCCN1S(=O)(=O)c1ccc2c(c1)n(C)c(=O)c(=O)n2C (stereo unspecified) the results were DNMT1 inh 1.1, Scp1 inh -4.2, LMPTP block -3.1, STEP inh 1.4, SUMO1 PPI mod -2.1, Scp-1 conf -13.6 and Scp-1 MG ctr -18.1.
COCCn1c(=O)[nH]c(=O)c2c1nc(-c1ccc(-c3ccc(Cl)cc3[N+](=O)[O-])o1)n2Cc1ccccc1 was read as DNMT1 inh -41.5, Scp1 inh -6.7, LMPTP block 4.0, STEP inh 0.6 and SUMO1 PPI mod -3.3.
